The source made the active and inactive calls. No cut-off for these calls is given here.
Legend:
[1] = system: Mycobacterium tuberculosis; experiment: Antimycobacterial activity against Mycobacterium tuberculosis H37Ra at 100 ug/mL after 24 to 48 hrs by MABA; assay type: functional
Outline: (§1)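 Compounds in DMSO (100× highest final concentration), diluted in 7H9GC; tested at 100, 50, 10 and 1 µg/mL in triplicate, three experiments. Frozen inoculum diluted in 7H9GC. Read visually and spectrophotometrically. […], mean given. Visual MIC = lowest concentration preventing blue-to-pink change.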

[2] = system: Mycobacterium tuberculosis; experiment: Antimycobacterial activity against Mycobacterium tuberculosis H37Ra at 50 ug/mL after 24 to 48 hrs by MABA; assay type: functional; outline: as §1
[3] = system: Mycobacterium tuberculosis; experiment: Antimycobacterial activity against Mycobacterium tuberculosis H37Ra at 10 ug/mL after 24 to 48 hrs by MABA; assay type: functional; outline: as §1
[4] = system: Mycobacterium avium; experiment: Antimycobacterial activity against Mycobacterium avium ATCC 25291 at 100 ug/mL after 24 to 48 hrs by MABA; assay type: functional; outline: as §1
[5] = system: Mycobacterium avium; experiment: Antimycobacterial activity against Mycobacterium avium ATCC 25291 at 50 ug/mL after 24 to 48 hrs by MABA; assay type: functional; outline: as §1
[6] = system: Staphylococcus aureus; experiment: Antibacterial activity against Staphylococcus aureus up to 100 ug/ml after 16 to 20 hrs by broth microdilution method; assay type: functional, organism-based
[7] = system: Staphylococcus epidermidis; experiment: Antibacterial activity against Staphylococcus epidermidis up to 100 ug/ml after 16 to 20 hrs by broth microdilution method; assay type: functional, organism-based
[8] = system: Enterococcus faecalis; experiment: Antibacterial activity against Enterococcus faecalis up to 100 ug/ml after 16 to 20 hrs by broth microdilution method; assay type: functional, organism-based
[9] = system: Bacillus subtilis; experiment: Antibacterial activity against Bacillus subtilis up to 100 ug/ml after 16 to 20 hrs by broth microdilution method; assay type: functional, organism-based
[10] = system: Streptococcus pneumoniae; experiment: Antibacterial activity against Streptococcus pneumoniae up to 100 ug/ml after 16 to 20 hrs by broth microdilution method; assay type: functional, organism-based
[11] = system: Salmonella typhimurium; experiment: Antibacterial activity against Salmonella Typhimurium up to 100 ug/ml after 16 to 20 hrs by broth microdilution method; assay type: functional, organism-based; conditions: Salmonella enterica subsp. enterica serovar Typhimurium
[12] = system: Escherichia coli; experiment: Antibacterial activity against Escherichia coli up to 100 ug/ml after 16 to 20 hrs by broth microdilution method; assay type: functional, organism-based
[13] = system: Proteus vulgaris; experiment: Antibacterial activity against Proteus vulgaris up to 100 ug/ml after 16 to 20 hrs by broth microdilution method; assay type: functional, organism-based
[14] = system: Pseudomonas aeruginosa; experiment: Antibacterial activity against Pseudomonas aeruginosa up to 100 ug/ml after 16 to 20 hrs by broth microdilution method; assay type: functional, organism-based
[15] = system: HepG2; experiment: Toxicity against HepG2 cells; assay type: functional, cell-based; conditions: Homo sapiens
[16] = system: Mycobacterium avium; experiment: Antimycobacterial activity against Mycobacterium avium ATCC 25291 at 2 ug/mL after 24 to 48 hrs by MABA; assay type: functional
[17] = system: Mycobacterium avium; experiment: Antimycobacterial activity against Mycobacterium avium ATCC 25291 at 10 ug/mL after 24 to 48 hrs by MABA; assay type: functional; outline: as §1
[18] = system: Mycobacterium avium; experiment: Antimycobacterial activity against Mycobacterium avium ATCC 25291 at 1 ug/mL after 24 to 48 hrs by MABA; assay type: functional; outline: as §1
[19] = system: Mycobacterium tuberculosis; experiment: microbe, parasite or virus in culture; conditions: H37Ra

SMILES | inhibition at 100 µg/mL [1] [%] | inhibition at 50 µg/mL [2] [%] | inhibition at 10 µg/mL [3] [%] | inhibition at 100 µg/mL [4] [%] | inhibition at 50 µg/mL [5] [%] | Activity [6] | Activity [7] | Activity [8] | Activity [9] | Activity [10] | Activity [11] | Activity [12] | Activity [13] | Activity [14] | Activity [15] | inhibition at 2 µg/mL [16] [%] | inhibition at 10 µg/mL [17] [%] | inhibition at 1 µg/mL [18] [%] | inhibition at 1 µg/mL [19] [%]
CCCCCCCCCCC#Cc1cn(COC(CO)CO)c(=O)[nH]c1=O | 100 | 100 | 50 | 100 | 25 | inactive | inactive | inactive | inactive | inactive | inactive | inactive | inactive | inactive | Not toxic |  |  |  | 
CCCCCCCCC#Cc1cn(COC(CO)CO)c(=O)[nH]c1=O | 100 | 100 | 50 | 100 | 25 | inactive | inactive | inactive | inactive | inactive | inactive | inactive | inactive | inactive | Not toxic |  |  |  | 
CC[C@H]1OC(=O)[C@H](C)[C@@H](O[C@H]2C[C@@](C)(OC)[C@@H](O)[C@H](C)O2)[C@H](C)[C@@H](O[C@@H]2O[C@H](C)C[C@H](N(C)C)[C@H]2O)[C@](C)(OC)C[C@@H](C)C(=O)[C@H](C)[C@@H](O)[C@]1(C)O [CLARITHROMYCIN] |  |  |  |  |  |  |  |  |  |  |  |  |  |  |  | 95 |  |  | 
C=C(N=[N+]=[N-])c1cn(COCCO)c(=O)[nH]c1=O | 100 | 100 | 25 | 50 | 50 | inactive | inactive | inactive | inactive | inactive | inactive | inactive | inactive | inactive | Not toxic |  | 50 |  | 
[N-]=[N+]=NC(CCl)c1cn(COCCO)c(=O)[nH]c1=O (stereo unspecified) | 100 | 100 | 50 | 100 | 100 | inactive | inactive | inactive | inactive | inactive | inactive | inactive | inactive | inactive | Not toxic |  | 50 |  | 
CO[C@H]1/C=C/O[C@@]2(C)Oc3c(C)c(O)c4c(O)c(c(/C=N/N5CCN(C)CC5)c(O)c4c3C2=O)NC(=O)/C(C)=C\C=C\[C@H](C)[C@H](O)[C@@H](C)[C@@H](O)[C@@H](C)[C@H](OC(C)=O)[C@@H]1C [RIFAMPIN] |  |  |  |  |  |  |  |  |  |  |  |  |  |  |  | 90 |  | 100 | 100

Reference: ChEMBL document CHEMBL1146361, “Studies on acyclic pyrimidines as inhibitors of mycobacteria” (Bioorg Med Chem, 2007)
